Assay results as given in ChEMBL document CHEMBL4811241, “Revisiting Pyrazolo[3,4-d]pyrimidine Nucleosides as Anti-Trypanosoma cruzi and Antileishmanial Agents” (J Med Chem, 2021).
The source made the active and inactive calls. The rule behind the calls is not given here.

Legend:
Trypanosoma cruzi [1] = assay: Antitrypanosomal activity against nifurtimox-sensitive Trypanosoma cruzi Tulahuen CL2 infected in human MRC-5 SV2 cells assessed as inhibition of parasite growth measured after 7 days by spectrophotometric analysis; assay type: functional, organism-based; conditions: Tulahuen CL2, MRC-5 SV2, 168 h
[2] = Cytotoxicity against human MRC-5 SV2 cells assessed as reduction in cell growth measured after 3 days by resazurin dye based fluorometric analysis; conditions: time 3 day
[3] = Selectivity index, ratio of CC50 for human MRC-5 SV2 cells to IC50 for antitrypanosomal activity against nifurtimox-sensitive Trypanosoma cruzi Tulahuen CL2 infected in human MRC-5 SV2 cells; assay type: toxicity, cell-based; conditions: read-out: Ratio CC50/IC50
In short: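 Ratio of MRC-5SV2 CC50 (3-day resazurin assay) to IC50 against T. cruzi amastigotes in MRC-5SV2 cells (7-day CPRG assay).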

Leishmania infantum = assay: Antileishmanial activity against amastigote form of Leishmania infantum MHOM/MA(BE)/67 infected in Swiss mouse peritoneal macrophages assessed as reduction in parasite growth treated at 2 hrs post-infection and measured after 5 days by Giemsa staining based microscopic analysis; assay type: functional, organism-based; conditions: MHOM/MA(BE)/67, Peritoneal macrophage
In short: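 Swiss mouse peritoneal macrophages, harvested after 2-day potato-starch stimulation, infected 48 h after plating; compounds added 2 h post-infection.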

[4] = Cytotoxicity against Swiss mouse peritoneal macrophages assessed as cell detachment, lysis and granulation measured after 5 days by microscopic analysis; assay type: cell-based, Peritoneal macrophage; conditions: time 5 day
In short: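 Scored within the Leishmania macrophage assay over 5 days: detachment, lysis and granulation judged semi-quantitatively by microscopy across at least 500 cells. CC50 derived from % reduction in normal cells versus untreated wells.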

[5] = Selectivity index, ratio of CC50 for Swiss mouse peritoneal macrophages to IC50 for antileishmanial activity against amastigote form of Leishmania infantum MHOM/MA(BE)/67 infected in Swiss mouse peritoneal macrophages; assay type: toxicity; conditions: read-out: Ratio CC50/IC50
In short: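 Ratio of macrophage CC50 to L. infantum amastigote IC50, both taken from the same 5-day macrophage assay.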

[6] = tested on: Trypanosoma brucei rhodesiense; assay: Antitrypanosomal activity against Trypanosoma brucei rhodesiense STIB900 measured after 6 hrs by alamar blue dye based fluorimetry analysis; assay type: functional, organism-based; conditions: STIB900, 6 h
Trypanosoma cruzi [7] = assay: Antitrypanosomal activity against Trypanosoma cruzi strain Y bloodstream trypomastigotes infected in Swiss Webster mouse assessed as reduction in parasitemia at 100 mg/kg, po qd for 5 days treatment started at 6 days post-infection and measured at 8 days post-infection by light microscopic analysis; assay type: functional, organism-based; conditions: time 2.0 day
In short: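 Male Swiss Webster mice, 18–20 g, six per group; only mice with detectable parasitemia treated. Oral gavage for 5 consecutive days (6–10 dpi); test compound given b.i.d. in 10% Tween 80, benznidazole once daily, formulations freshly prepared. Parasitemia counted by light microscopy in 5 μL blood; mortality checked daily to 34 dpi.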

[8] = Toxicity in Swiss webster mouse infected with Trypanosoma cruzi Y trypomastigotes assessed as animal survival at 10 mg/kg, po qd for 5 days treatment started at 6 days post-infection and measured at 34 days post-infection; assay type: organism-based; conditions: in vivo, 696 h, time 29 day
In short: (§1)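 Male Swiss Webster mice (18−20 g, 4−5 weeks) were infected i.p. with 10⁴ Y-strain bloodstream trypomastigotes from a donor mouse. Only mice with detectable parasitemia were treated, in groups of six. Oral gavage was given on days 6–10 post-infection, b.i.d. or q.d. as listed, in 10% Tween 80 vehicle, freshly prepared. Infected vehicle controls were included. Mortality was checked daily to 34 dpi as cumulative percentage.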

[9] = Toxicity in Swiss webster mouse infected with Trypanosoma cruzi Y trypomastigotes assessed as animal survival at 100 mg/kg, po qd for 5 days treatment started at 6 days post-infection and measured at 34 days post-infection; assay type: organism-based; conditions: in vivo, time 29 day; in short: as §1
Trypanosoma cruzi [10] = assay: Antitrypanosomal activity against nifurtimox-sensitive Trypanosoma cruzi Tulahuen CL2 infected in Swiss mouse peritoneal macrophages assessed as inhibition of parasite growth measured after 7 days by spectrophotometric analysis; assay type: functional, organism-based; conditions: Tulahuen CL2, Peritoneal macrophage, 168 h
Trypanosoma cruzi [11] = assay: Antitrypanosomal activity against Trypanosoma cruzi Y bloodstream trypomastigotes assessed as inhibition of parasite growth incubated for 24 hrs by light microscopy; assay type: functional, organism-based
Trypanosoma cruzi [12] = assay: Antitrypanosomal activity against intracellular amastigote form of Trypanosoma cruzi Y infected in Swiss Webster mouse cardiomyocytes assessed as inhibition of parasite growth incubated for 48 hrs by Giemsa staining based microscopic analysis; assay type: functional, organism-based; conditions: Cardiac muscle cell
In short: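 Primary 2D mouse embryo cardiac cell cultures, infected for 24 h, then washed and exposed for 48 h at 37 °C to a serial dilution. Cells fixed and stained with Giemsa; infected cells and parasites per infected cell scored in 200 host cells. Activity expressed from the inhibition index; two independent experiments run in duplicate.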

[13] = Cytotoxicity against Swiss Webster mouse 2D cardiomyocytes assessed as reduction in cell viability measured after 48 hrs by PrestoBlue assay; parameters: species or system Cardiac Muscle Cell; conditions: read-out: LC50
In short: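 Mouse embryo heart cells as monolayer (2D) or 3D aggregates (25 × 10³ cells/well on 1% agarose). Uninfected cultures exposed 48 h to rising concentrations. Morphology checked by light microscopy; viability read by PrestoBlue; CC₅₀ determined.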

Nc1ncnc2c1c(I)nn2[C@@H]1O[C@H](CO)[C@@H](O)[C@H]1O
IC50 (Trypanosoma cruzi [1]): 12.6 µM
CC50 at 72 h [2]: 25.4 µM
selectivity ratio [3]: 2
IC50 (Leishmania infantum): 25.4 µM
CC50 at 120 h [4]: > 64 µM
selectivity ratio [5]: > 2

Nc1ncnc2c1ccn2[C@@H]1O[C@H](CO)C[C@H]1O
EC50 [6]: 0.00052 µM

Nc1ncnc2c1ccn2[C@@H]1O[C@H](CO)[C@@H](O)[C@H]1O [TUBERCIDIN]
EC50 [6]: 0.036 µM

Nc1ncnc2c1c(/C=C/c1ccccc1)nn2[C@@H]1O[C@H](CO)[C@@H](O)[C@H]1O
IC50 (Trypanosoma cruzi [1]): 16.5 µM
CC50 at 72 h [2]: > 64 µM
selectivity ratio [3]: > 4
IC50 (Leishmania infantum): 50.8 µM
CC50 at 120 h [4]: > 64 µM
selectivity ratio [5]: > 1

C=C(C)c1nn([C@@H]2O[C@H](CO)[C@@H](O)[C@H]2O)c2ncnc(N)c12
IC50 (Trypanosoma cruzi [1]): 29.5 µM
CC50 at 72 h [2]: 0.35 µM
selectivity ratio [3]: < 1
IC50 (Leishmania infantum): 24.1 µM
CC50 at 120 h [4]: 32 µM
selectivity ratio [5]: 1

Nc1ncnc2[nH]ncc12
IC50 (Trypanosoma cruzi [1]): 0.57 µM
CC50 at 72 h [2]: 2.46 µM
selectivity ratio [3]: 5
IC50 (Leishmania infantum): 0.18 µM
CC50 at 120 h [4]: > 64 µM
selectivity ratio [5]: > 355

Nc1ncnc2c1c(-c1c[nH]nn1)nn2[C@@H]1O[C@H](CO)[C@@H](O)[C@H]1O
IC50 (Trypanosoma cruzi [1]): 0.43 µM
CC50 at 72 h [2]: 0.6 µM
selectivity ratio [3]: 1
IC50 (Leishmania infantum): 43.1 µM
CC50 at 120 h [4]: > 64 µM
selectivity ratio [5]: > 1

O=C(Cn1ccnc1[N+](=O)[O-])NCc1ccccc1 [BENZNIDAZOLE]
Activity (Trypanosoma cruzi [7]): Active
Activity [8]: Non-Toxic
survival at 696 h [9]: 100%
IC50 (Trypanosoma cruzi [10]): 1.96 µM

Nc1ncnc2c1c(-c1ccc(Cl)cc1Cl)nn2[C@@H]1O[C@H](CO)[C@@H](O)[C@H]1O
IC50 (Trypanosoma cruzi [1]): 6.06 µM
CC50 at 72 h [2]: > 64 µM
selectivity ratio [3]: > 11
IC50 (Leishmania infantum): 52.8 µM
CC50 at 120 h [4]: > 64 µM
selectivity ratio [5]: > 1

Nc1ncnc2c1c(-c1ccc(Cl)cc1)nn2[C@H]1C[C@H](O)[C@@H](CO)O1
IC50 (Trypanosoma cruzi [1]): 2.49 µM
CC50 at 72 h [2]: > 64 µM
selectivity ratio [3]: > 22
IC50 (Leishmania infantum): ≥ 32.5 µM
CC50 at 120 h [4]: ≥ 32 µM
selectivity ratio [5]: 1

Nc1ncnc2c1c(C#Cc1ccccc1)nn2[C@@H]1O[C@H](CO)[C@@H](O)[C@H]1O
IC50 (Trypanosoma cruzi [1]): 29.4 µM
CC50 at 72 h [2]: > 64 µM
selectivity ratio [3]: > 2
IC50 (Leishmania infantum): 49.4 µM
CC50 at 120 h [4]: > 64 µM
selectivity ratio [5]: > 1

C#Cc1nn([C@@H]2O[C@H](CO)[C@@H](O)[C@H]2O)c2ncnc(N)c12
IC50 (Trypanosoma cruzi [1]): 2.78 µM
CC50 at 72 h [2]: ≥ 46.5 µM
selectivity ratio [3]: 20
IC50 (Leishmania infantum): 10.4 µM
CC50 at 120 h [4]: ≥ 8 µM
selectivity ratio [5]: 1

O=c1[nH]cnc2c1cnn2[C@@H]1O[C@H](CO)[C@@H](O)[C@H]1O
IC50 (Trypanosoma cruzi [1]): 7.18 µM
CC50 at 72 h [2]: > 64 µM
selectivity ratio [3]: 9
IC50 (Leishmania infantum): 6.66 µM
CC50 at 120 h [4]: > 64 µM
selectivity ratio [5]: 10

Nc1ncnc2c1c(C(F)F)nn2[C@@H]1O[C@H](CO)[C@@H](O)[C@H]1O
IC50 (Trypanosoma cruzi [1]): 8.3 µM
CC50 at 72 h [2]: 2.42 µM
selectivity ratio [3]: < 1
IC50 (Leishmania infantum): 0.25 µM
CC50 at 120 h [4]: 0.25 µM
selectivity ratio [5]: 1

Cc1ccc(-c2nn([C@@H]3O[C@H](CO)[C@@H](O)[C@H]3O)c3ncnc(N)c23)s1
IC50 (Trypanosoma cruzi [1]): 7.1 µM
CC50 at 72 h [2]: > 64 µM
selectivity ratio [3]: > 9
IC50 (Leishmania infantum): ≥ 32 µM
CC50 at 120 h [4]: > 64 µM
selectivity ratio [5]: > 1

Nc1ncnc2c1cnn2[C@@H]1O[C@H](CO)[C@@H](O)[C@H]1O
IC50 (Trypanosoma cruzi [1]): 0.29 µM
CC50 at 72 h [2]: > 64 µM
selectivity ratio [3]: > 219
IC50 (Leishmania infantum): 1.06 µM
CC50 at 120 h [4]: > 64 µM
selectivity ratio [5]: > 60
IC50 (Trypanosoma cruzi [11]): > 81 µM
IC50 (Trypanosoma cruzi [12]): 2.46 µM
CC50 at 48 h [13]: > 500 µM

Nc1ncnc2c1c(-c1ccncc1)nn2[C@@H]1O[C@H](CO)[C@@H](O)[C@H]1O
IC50 (Trypanosoma cruzi [1]): 21.5 µM
CC50 at 72 h [2]: > 64 µM
selectivity ratio [3]: > 3
IC50 (Leishmania infantum): 25.4 µM
CC50 at 120 h [4]: > 64 µM
selectivity ratio [5]: > 3

Nc1ncnc2c1c(Cl)nn2[C@@H]1O[C@H](CO)[C@@H](O)[C@H]1O
IC50 (Trypanosoma cruzi [1]): 2.89 µM
CC50 at 72 h [2]: > 64 µM
selectivity ratio [3]: > 22
IC50 (Leishmania infantum): > 64 µM
CC50 at 120 h [4]: > 64 µM
selectivity ratio [5]: > 1

N#Cc1nn([C@@H]2O[C@H](CO)[C@@H](O)[C@H]2O)c2ncnc(N)c12
IC50 (Trypanosoma cruzi [1]): 0.95 µM
CC50 at 72 h [2]: 34.6 µM
selectivity ratio [3]: 36
IC50 (Leishmania infantum): 8 µM
CC50 at 120 h [4]: > 64 µM
selectivity ratio [5]: > 8

Nc1ncnc2c1c(-c1ccccn1)nn2[C@@H]1O[C@H](CO)[C@@H](O)[C@H]1O
IC50 (Trypanosoma cruzi [1]): 30.1 µM
CC50 at 72 h [2]: 36.4 µM
selectivity ratio [3]: 1
IC50 (Leishmania infantum): ≥ 50.8 µM
CC50 at 120 h [4]: > 64 µM
selectivity ratio [5]: 1

NCc1nn([C@@H]2O[C@H](CO)[C@@H](O)[C@H]2O)c2ncnc(N)c12
IC50 (Trypanosoma cruzi [1]): 11.1 µM
CC50 at 72 h [2]: 59.3 µM
selectivity ratio [3]: 5
IC50 (Leishmania infantum): 2 µM
CC50 at 120 h [4]: 8 µM
selectivity ratio [5]: 4
